Test results as given in ChEMBL document CHEMBL4130626, “α-Arylidene Diacylglycerol-Lactones (DAG-Lactones) as Selective Ras Guanine-Releasing Protein 3 (RasGRP3) Ligands” (J Med Chem, 2018).
Activity calls are given as the source filed them. No cut-off for these calls is given here.

Tests used:
[1] = target: T1, RAS guanyl-releasing protein 1 (Homo sapiens, UniProt O95267); assay: Activation of GFP-tagged RasGRP1 (unknown origin) expressed in human LNCAP cells after 30 mins by immunoblot method; type: cell-based
T1 sequence (O95267 whole entry): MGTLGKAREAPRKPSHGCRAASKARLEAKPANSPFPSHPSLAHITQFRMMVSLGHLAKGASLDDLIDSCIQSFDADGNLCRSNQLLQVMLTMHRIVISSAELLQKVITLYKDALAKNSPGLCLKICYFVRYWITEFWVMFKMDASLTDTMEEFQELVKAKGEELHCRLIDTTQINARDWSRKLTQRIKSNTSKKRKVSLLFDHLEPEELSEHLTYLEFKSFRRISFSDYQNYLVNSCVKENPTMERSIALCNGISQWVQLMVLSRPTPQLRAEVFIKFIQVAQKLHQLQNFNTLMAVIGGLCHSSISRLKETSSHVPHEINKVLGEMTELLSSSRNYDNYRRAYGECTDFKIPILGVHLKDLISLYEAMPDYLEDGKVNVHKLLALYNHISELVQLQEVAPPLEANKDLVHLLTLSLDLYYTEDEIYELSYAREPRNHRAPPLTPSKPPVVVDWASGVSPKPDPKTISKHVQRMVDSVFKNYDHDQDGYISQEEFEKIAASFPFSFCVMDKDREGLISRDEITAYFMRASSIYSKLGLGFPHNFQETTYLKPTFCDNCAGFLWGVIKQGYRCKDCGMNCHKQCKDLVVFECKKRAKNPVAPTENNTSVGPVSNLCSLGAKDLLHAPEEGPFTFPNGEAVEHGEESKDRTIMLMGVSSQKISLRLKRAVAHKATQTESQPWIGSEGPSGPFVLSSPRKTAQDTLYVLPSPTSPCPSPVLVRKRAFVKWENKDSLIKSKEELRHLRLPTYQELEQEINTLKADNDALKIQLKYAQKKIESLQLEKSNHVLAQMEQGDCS
Method in brief: (§1)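 Cells expressing GFP-RasGRP1/3 (HEK293 or LNCaP, 48 h after plating, transfected; expression checked by fluorescence 24-48 h later) or Ramos with endogenous RasGRP3 treated with half-log increasing concentrations (max 10 µM), 1000 nM PMA or DMSO, 37 °C, 30 min, 5% CO2. RasGTP by Raf1 RBD bead pulldown and anti-Pan-Ras immunoblot; pERK by western blot. Band intensities normalized to 1000 nM PMA; EC50 from n = 3.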

[2] = target: T1, RAS guanyl-releasing protein 1; assay: Activation of GFP-tagged RasGRP1 (unknown origin) expressed in human LNCAP cells assessed as ERK1/2 phosphorylation after 30 mins by immunoblot method; type: cell-based; method in brief: as §1
[3] = target: T2, RAS guanyl-releasing protein 1 (Homo sapiens) (UniProt O95267); assay: Displacement of [3H]PDBu from full length MBP-tagged human RasGRP1 expressed in Escherichia coli BL21 (DE3) after 5 mins in presence of phosphatidylserine by scintillation counting
T2 sequence (whole entry): T1 sequence (O95267 whole entry)
Method in brief: (§2)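 Competition of [3H]PDBu binding by polyethylene glycol precipitation, with 100 µg/ml phosphatidylserine and ≤0.003% Triton X-100, 5 min at 37 °C. Proteins: full-length purified human PKCα, PKCε; full-length RasGRP1; MBP-RasGRP3 from E. coli BL21(DE3) induced with 0.3 mM IPTG 6 h at room temperature. Ki mean ± SEM of ≥2 experiments, triplicate points.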

[4] = target: Protein kinase C alpha type (Homo sapiens, UniProt P17252); assay: Displacement of [3H]PDBu from full length recombinant human PKCalpha expressed in baculovirus expression system after 5 mins by scintillation counting; method in brief: as §2
Homo sapiens [5] = organism: Homo sapiens; assay: Selectivity ratio of EC50 for PKCdelta (unknown origin) expressed in human LNCAP cells harboring GFP-tagged RasGRP3 to EC50 for GFP-tagged RasGRP3 (unknown origin) expressed in human LNCAP cells; type: cell-based
[6] = target: T3, Ras guanyl-releasing protein 3 (Homo sapiens, UniProt Q8IV61); assay: Activation of RasGRP3 in human Ramos cells after 30 mins by immunoblot method; type: cell-based; method in brief: as §1
T3 sequence (Q8IV61 whole entry): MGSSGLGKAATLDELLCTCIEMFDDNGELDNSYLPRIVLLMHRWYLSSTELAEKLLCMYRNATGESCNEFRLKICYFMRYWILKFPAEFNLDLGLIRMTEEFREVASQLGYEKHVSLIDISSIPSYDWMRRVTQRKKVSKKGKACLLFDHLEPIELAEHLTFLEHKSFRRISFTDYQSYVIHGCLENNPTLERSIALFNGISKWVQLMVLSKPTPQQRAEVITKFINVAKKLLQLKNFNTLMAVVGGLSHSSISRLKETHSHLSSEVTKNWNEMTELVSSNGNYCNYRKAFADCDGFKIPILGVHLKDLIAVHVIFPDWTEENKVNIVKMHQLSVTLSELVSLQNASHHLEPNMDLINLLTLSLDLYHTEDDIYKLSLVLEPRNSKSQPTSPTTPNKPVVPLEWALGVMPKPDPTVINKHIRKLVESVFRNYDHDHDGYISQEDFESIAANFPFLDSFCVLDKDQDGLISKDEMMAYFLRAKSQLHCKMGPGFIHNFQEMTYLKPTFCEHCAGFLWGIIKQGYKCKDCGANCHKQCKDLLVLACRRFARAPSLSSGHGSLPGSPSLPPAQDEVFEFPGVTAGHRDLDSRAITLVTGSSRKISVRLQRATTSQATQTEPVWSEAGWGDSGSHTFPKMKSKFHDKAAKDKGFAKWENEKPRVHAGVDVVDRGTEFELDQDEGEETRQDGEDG

[7] = target: T3, Ras guanyl-releasing protein 3; assay: Activation of GFP-tagged RasGRP3 (unknown origin) expressed in human LNCAP cells after 30 mins by immunoblot method; type: cell-based; method in brief: as §1
[8] = target: Protein kinase C delta type (Homo sapiens, UniProt Q05655); assay: Activation of PKCdelta (unknown origin) expressed in human LNCAP cells harboring GFP-tagged RasGRP1 assessed as phosphorylation at ser299 residues after 30 mins by immunoblot method; type: cell-based
Chain of Protein kinase C delta type (Q05655 whole entry): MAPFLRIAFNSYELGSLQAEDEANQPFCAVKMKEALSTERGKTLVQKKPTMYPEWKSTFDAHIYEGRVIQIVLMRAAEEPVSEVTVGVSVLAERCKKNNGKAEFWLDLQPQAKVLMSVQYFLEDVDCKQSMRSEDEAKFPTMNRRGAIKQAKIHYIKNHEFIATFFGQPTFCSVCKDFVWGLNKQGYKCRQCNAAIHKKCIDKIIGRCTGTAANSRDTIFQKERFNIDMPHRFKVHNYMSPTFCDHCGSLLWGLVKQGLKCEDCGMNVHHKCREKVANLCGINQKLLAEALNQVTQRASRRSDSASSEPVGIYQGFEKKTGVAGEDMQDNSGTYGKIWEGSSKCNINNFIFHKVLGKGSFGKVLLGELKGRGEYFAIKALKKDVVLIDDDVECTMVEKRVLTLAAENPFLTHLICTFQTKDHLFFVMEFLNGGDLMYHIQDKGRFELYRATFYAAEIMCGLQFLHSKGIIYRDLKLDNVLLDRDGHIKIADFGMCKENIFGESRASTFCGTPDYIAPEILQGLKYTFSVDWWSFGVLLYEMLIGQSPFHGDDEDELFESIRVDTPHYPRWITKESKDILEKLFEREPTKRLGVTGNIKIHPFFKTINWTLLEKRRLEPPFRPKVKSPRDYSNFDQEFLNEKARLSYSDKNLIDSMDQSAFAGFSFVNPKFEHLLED
Method in brief: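 PKCδ activation read as phospho-S299 on western blots of lysates (50 µg protein, 10% SDS-PAGE, milk blocking, anti-PKCδS299 overnight). Cells: GFP-RasGRP1/3-transfected HEK293 or LNCaP, or Ramos, treated 30 min at 37 °C with half-log doses (maximum 10 µM), 1000 nM PMA or DMSO. Scanned intensities normalized to 1000 nM PMA; EC50 mean ± SEM, n = 3; values above 10 µM extrapolated.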

Homo sapiens [9] = organism: Homo sapiens; assay: Selectivity ratio of EC50 for PKCdelta (unknown origin) expressed in HEK293 cells harboring GFP-tagged RasGRP3 to EC50 for GFP-tagged RasGRP3 (unknown origin) expressed in HEK293 cells assessed as ERK1/2 phosphorylation; type: cell-based

SMILES: Cn1cc(/C=C2\CC(CO)(COC(=O)C(C)(C)C)OC2=O)c2ccccc21 (centres undefined)
- EC50 [1]: 0.97 µM
- EC50 [2]: 3.73 µM
- inhibition [3]: Active
- Ki [4]: 0.127 µM
- Ratio EC50 (Homo sapiens [5]): 12.9
- EC50 [6]: 0.86 µM
- EC50 [7]: 0.64 µM
- EC50 [8]: 8.03 µM
- Ratio EC50 (Homo sapiens [9]): 3.6
